Results from ChEMBL document CHEMBL1146599, “Substituted pyrrol-1-ylacetic acids that combine aldose reductase enzyme inhibitory activity and ability to prevent the nonenzymatic irreversible modification of proteins from monosaccharides” (J Med Chem, 2003).
Values joined by “and” are separate entries in the source; they are usually repeats but may differ in a detail not shown here. Equal entries are not always repeated.

Key:
[1] = molecular target: Aldo-keto reductase family 1 member B1 (Rattus norvegicus) (UniProt P07943); experiment: In vitro inhibitory activity against aldose reductase of rat lens at 10E-6 M concentration
How it was run: (§1)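 Aldose reductase was prepared from lenses quickly removed from euthanized Fischer-344 rats of both sexes. Compounds were dissolved in 0.2 M NaHCO3. Activity was followed spectrophotometrically as NADPH oxidation. Runs were done in triplicate, and values are means with standard error from three determinations.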

[2] = molecular target: Aldo-keto reductase family 1 member B1 (Homo sapiens, UniProt P15121); experiment: (§2) Inhibitory activity against aldose reductase enzyme
Albumin [3] = molecular target: T1, Albumin (Bos taurus, UniProt P02769); experiment: Glycation-induced fluorescence changes of bovine serum albumin when exposed to fructose (1 mM); p<0.001; type: functional; details: cattle
T1 sequence (P02769 whole entry): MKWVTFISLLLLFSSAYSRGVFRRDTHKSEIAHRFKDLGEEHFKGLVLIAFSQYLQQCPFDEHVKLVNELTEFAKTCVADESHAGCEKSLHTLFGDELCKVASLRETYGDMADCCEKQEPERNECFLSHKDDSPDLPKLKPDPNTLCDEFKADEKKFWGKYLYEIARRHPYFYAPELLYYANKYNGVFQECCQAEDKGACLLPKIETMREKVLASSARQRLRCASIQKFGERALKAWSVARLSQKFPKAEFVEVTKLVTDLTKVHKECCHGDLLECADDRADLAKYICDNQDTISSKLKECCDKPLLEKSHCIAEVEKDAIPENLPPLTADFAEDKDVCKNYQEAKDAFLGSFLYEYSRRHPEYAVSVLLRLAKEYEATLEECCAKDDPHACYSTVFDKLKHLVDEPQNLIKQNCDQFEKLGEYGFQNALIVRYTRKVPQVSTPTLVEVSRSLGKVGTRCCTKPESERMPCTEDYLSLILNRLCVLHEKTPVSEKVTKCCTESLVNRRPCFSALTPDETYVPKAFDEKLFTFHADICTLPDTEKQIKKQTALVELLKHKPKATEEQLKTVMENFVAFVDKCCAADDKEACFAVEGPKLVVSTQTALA
How it was run: (§3)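 Bovine serum albumin (fraction V, essentially fatty acid free) was incubated with fructose for 28 days. Compounds were added as potassium salts dissolved in water. Data are means ± SD with the number of samples given. Significance versus control was assessed by Student's t test.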

Albumin [4] = molecular target: T1, Albumin; experiment: Glycation-induced fluorescence changes of bovine serum albumin when exposed to fructose (5 mM); p<0.001; type: functional; details: cattle; how it was run: as §3
Albumin [5] = molecular target: T1, Albumin; experiment: Formation of DNPH-reactive carbonyl groups in bovine serum albumin exposed to fructose (2.5 mM); not detectable.; type: functional; details: cattle; how it was run: as §3
Albumin [6] = molecular target: T1, Albumin; experiment: Glycation-induced fluorescence changes of bovine serum albumin when exposed to fructose (2.5 mM); p<0.001; type: functional; details: cattle; how it was run: as §3
Albumin [7] = molecular target: T1, Albumin; experiment: Formation of DNPH-reactive carbonyl groups in bovine serum albumin exposed to fructose; not detectable.; type: functional; details: cattle; how it was run: as §3
[8] = molecular target: Aldo-keto reductase family 1 member B1 (Rattus norvegicus) (UniProt P07943); experiment: In vitro inhibitory activity against aldose reductase of rat lens at 10E-7 M concentration; how it was run: as §1
Albumin [9] = molecular target: T1, Albumin; experiment: Formation of DNPH-reactive carbonyl groups in bovine serum albumin exposed to fructose (1 mM); p<0.001; type: functional; details: cattle; how it was run: as §3
Albumin [10] = molecular target: T1, Albumin; experiment: In vitro ability to inhibit the irreversible modification of the model protein albumin in the presence of fructose as glycating agent (1 mM); how it was run: as §3
Albumin [11] = molecular target: T1, Albumin; experiment: In vitro ability to inhibit the irreversible modification of the model protein albumin in the presence of fructose as glycating agent (5 mM); how it was run: as §3
[12] = molecular target: Aldo-keto reductase family 1 member B1 (Rattus norvegicus) (UniProt P07943); experiment: In vitro inhibitory activity against aldose reductase of rat lens at 10E-8 M concentration; how it was run: as §1
Albumin [13] = molecular target: T1, Albumin; experiment: Formation of DNPH-reactive carbonyl groups in bovine serum albumin exposed to fructose; p<0.001; type: functional; details: cattle; how it was run: as §3
[14] = molecular target: Aldo-keto reductase family 1 member B1 (Rattus norvegicus) (UniProt P07943); experiment: In vitro inhibitory activity against aldose reductase of rat lens at 10E-5 M concentration; how it was run: as §1
Albumin [15] = molecular target: T1, Albumin; experiment: Formation of DNPH-reactive carbonyl groups in bovine serum albumin exposed to fructose (1 mM); not detectable; type: functional; details: cattle; how it was run: as §3
Albumin [16] = molecular target: T1, Albumin; experiment: Formation of DNPH-reactive carbonyl groups in bovine serum albumin exposed to fructose (5 mM); not detectable; type: functional; details: cattle; how it was run: as §3
Albumin [17] = molecular target: T1, Albumin; experiment: In vitro ability to inhibit the irreversible modification of the model protein albumin in the presence of fructose as glycating agent (2.5 mM); how it was run: as §3
[18] = molecular target: Aldo-keto reductase family 1 member B1 (Rattus norvegicus) (UniProt P07943); experiment: In vitro inhibitory activity against aldose reductase of rat lens at 10E-9 M concentration; how it was run: as §1
[19] = molecular target: Aldo-keto reductase family 1 member B1 (Rattus norvegicus, UniProt P07943); experiment: as §2; how it was run: as §1
Albumin [20] = molecular target: T1, Albumin; experiment: Formation of DNPH-reactive carbonyl groups in bovine serum albumin exposed to fructose (1 mM); p<0.01; type: functional; details: cattle; how it was run: as §3
Albumin [21] = molecular target: T1, Albumin; experiment: Formation of DNPH-reactive carbonyl groups in bovine serum albumin exposed to fructose (5 mM); not detectable.; type: functional; details: cattle, 5000 µM; how it was run: as §3
Albumin [22] = molecular target: T1, Albumin; experiment: Glycation-induced fluorescence changes of bovine serum albumin when exposed to fructose (1 mM); p<0.01; type: functional; details: cattle; how it was run: as §3
Albumin [23] = molecular target: T1, Albumin; experiment: Formation of DNPH-reactive carbonyl groups in bovine serum albumin exposed to fructose (2.5 mM); p<0.001; type: functional; details: cattle; how it was run: as §3

SMILES: O=C(O)Cn1ccc(C(=O)c2ccc(C(F)(F)F)cc2)c1
- inhibition [1]: 47%

SMILES: O=C(O)Cn1ccc(C(=O)Cc2ccccc2)c1
- inhibition [1]: 29%

SMILES: NC(=O)[C@@H]1C[C@]2(NC(=O)NC2=O)c2cc(F)ccc2O1
- IC50 [2]: 35 nM

SMILES: O=C(O)Cn1ccc(C(=O)c2ccc(Cl)cc2)c1
- inhibition [1]: 41%

SMILES: O=C(O)Cn1ccc(C(=O)c2ccn(-c3ccccc3)c2)c1
- Relative florescence (Albumin [3]): 21
- Relative florescence (Albumin [4]): 16.4
- Carbonyl group (Albumin [5]): not detectable
- Relative florescence (Albumin [6]): 21
- Carbonyl group (Albumin [7]): not detectable
- inhibition [8]: 39%
- Carbonyl group (Albumin [9]): 1.55 nM/mg
- Inhibition (Albumin [10]): 24% and 69%
- Inhibition (Albumin [11]): 41% and 100%
- inhibition [1]: 67%

SMILES: Cn1cc(C(=O)c2ccn(CC(=O)O)c2)c2ccccc21
- inhibition [1]: 38%

SMILES: O=C(O)Cn1ccc(C(=O)c2ccc3ccccc3c2)c1
- inhibition [12]: 49%
- inhibition [8]: 72%
- inhibition [1]: 79%

SMILES: O=C(O)Cn1ccc(C(=O)c2cccc(Cl)c2)c1
- inhibition [1]: 44%

SMILES: O=C(O)Cn1ccc(C(=O)c2ccc([N+](=O)[O-])cc2)c1
- inhibition [1]: 18%

SMILES: O=C(O)Cn1ccc(C(=O)c2ccccc2)c1
- inhibition [1]: 27%

SMILES: Cc1c(C)c2c(c(C)c1O)CCC(C)(C(=O)O)O2 (stereo unspecified) [TROLOX]
- Carbonyl group (Albumin [13]): 3.44 nM/mg
- Relative florescence (Albumin [3]): 12.8
- inhibition [14]: 12%
- Inhibition (Albumin [10]): 54% and 32%

SMILES: O=C(O)Cn1cc(C(=O)c2ccccc2)cc1C(=O)c1ccccc1
- inhibition [12]: 27%
- inhibition [8]: 62%
- inhibition [1]: 82%

SMILES: O=C(O)Cn1ccc(C(=O)c2ccc(-n3cccc3)cc2)c1
- Relative florescence (Albumin [3]): 17.4
- Relative florescence (Albumin [4]): 4.7
- Carbonyl group (Albumin [5]): not detectable
- Carbonyl group (Albumin [15]): not detectable
- Relative florescence (Albumin [6]): 9.8
- Carbonyl group (Albumin [16]): not detectable
- inhibition [8]: 39%
- Inhibition (Albumin [17]): 65% and 100%
- Inhibition (Albumin [10]): 37% and 100%
- Inhibition (Albumin [11]): 100%
- inhibition [1]: 80%

SMILES: O=C(O)Cn1ccc(C(=O)c2ccc(-c3ccccc3)cc2)c1
- inhibition [8]: 37%
- inhibition [1]: 76%

SMILES: Cc1ccc(C(=O)c2ccn(CC(=O)O)c2)cc1
- inhibition [1]: 46%

SMILES: O=C(O)Cn1cc(C(=O)c2ccccc2)c2ccccc21
- inhibition [1]: 38%

SMILES: COc1ccc(C(=O)c2ccn(CC(=O)O)c2)cc1
- inhibition [8]: 26%
- inhibition [1]: 72%

SMILES: O=C(O)Cn1ccc(Cc2ccccc2)c1
- inhibition [1]: 9%

SMILES: O=C(O)Cn1ccc(C(=O)c2ccc3c(c2)CCO3)c1
- inhibition [1]: 42%

SMILES: COc1ccc(C(=O)c2cc(C(=O)c3ccc(OC)cc3)n(CC(=O)O)c2)cc1
- Relative florescence (Albumin [3]): 17.3
- Relative florescence (Albumin [4]): 3.3
- Carbonyl group (Albumin [5]): not detectable
- inhibition [18]: 41%
- Relative florescence (Albumin [6]): 11.8
- inhibition [12]: 59%
- Carbonyl group (Albumin [16]): not detectable
- IC50 [19]: 2.36 nM
- inhibition [8]: 94%
- Inhibition (Albumin [17]): 57% and 100%
- Carbonyl group (Albumin [9]): 2.52 nM/mg
- Inhibition (Albumin [10]): 50%
- inhibition at 1000 µM (Albumin [10]): 38%
- Inhibition (Albumin [11]): 100%
- inhibition [1]: 96%

SMILES: CC(C)(C)c1ccc(C(=O)c2ccn(CC(=O)O)c2)cc1
- inhibition [1]: 41%

SMILES: O=C(O)Cn1ccc(C(=O)c2ccc(O)cc2)c1
- inhibition [1]: 45%

SMILES: O=C(O)Cn1ccc(C(=O)c2ccc3occc3c2)c1
- inhibition [1]: 40%

SMILES: O=C(O)Cn1ccc(C(=O)c2cccc3ccccc23)c1
- inhibition [8]: 59%
- inhibition [1]: 58%

SMILES: COc1ccc(C(=O)c2cc(C(=O)c3ccccc3)n(CC(=O)O)c2)cc1
- Carbonyl group (Albumin [20]): 4.38 nM/mg
- Relative florescence (Albumin [4]): 6.9
- Relative florescence (Albumin [6]): 11.5
- inhibition [12]: 13%
- Carbonyl group (Albumin [21]): not detectable
- Relative florescence (Albumin [22]): 23.1
- inhibition [8]: 51%
- Inhibition (Albumin [17]): 41% and 66%
- Inhibition (Albumin [10]): 20%
- inhibition at 1000 µM (Albumin [10]): 17%
- Inhibition (Albumin [11]): 75% and 100%
- Carbonyl group (Albumin [23]): 1.7 nM/mg
- inhibition [1]: 93%

SMILES: O=C(O)Cn1cccc1C(=O)c1ccccc1
- inhibition [14]: 36%
